Reference: ChEMBL document CHEMBL1157027, “The identification of 8,9-dimethoxy-5-(2-aminoalkoxy-pyridin-3-yl)-benzo[c][2,7]naphthyridin-4-ylamines as potent inhibitors of 3-phosphoinositide-dependent kinase-1 (PDK-1)” (Eur J Med Chem, 2010)

Experiments:
[1] = target: Ribosomal protein S6 kinase beta-1 (Homo sapiens, UniProt P23443); assay: Inhibition of p70S6K
[2] = Inhibition of PKA
Summary of the method: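 PKA activity was measured with the Z'-LYTE kinase assay, run per the manufacturer's protocol at 100 uM ATP. IC50 values are given in nM.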

[3] = target: RAC-alpha serine/threonine-protein kinase (Homo sapiens, UniProt P31749); assay: Inhibition of AKT
Sequence of RAC-alpha serine/threonine-protein kinase (P31749 whole entry): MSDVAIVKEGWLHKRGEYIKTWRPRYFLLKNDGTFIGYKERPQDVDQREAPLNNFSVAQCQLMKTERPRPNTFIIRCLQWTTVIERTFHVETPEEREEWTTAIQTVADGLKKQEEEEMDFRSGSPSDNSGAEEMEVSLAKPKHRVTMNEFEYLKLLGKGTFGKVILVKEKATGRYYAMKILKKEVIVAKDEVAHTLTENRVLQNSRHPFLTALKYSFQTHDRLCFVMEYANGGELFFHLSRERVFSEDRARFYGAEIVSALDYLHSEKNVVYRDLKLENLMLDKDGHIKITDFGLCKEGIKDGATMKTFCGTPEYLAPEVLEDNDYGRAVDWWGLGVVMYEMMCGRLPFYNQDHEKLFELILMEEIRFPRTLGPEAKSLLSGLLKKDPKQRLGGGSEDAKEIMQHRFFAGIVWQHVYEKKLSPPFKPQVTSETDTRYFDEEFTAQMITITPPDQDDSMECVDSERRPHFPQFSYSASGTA

[4] = target: T1, 3-phosphoinositide-dependent protein kinase 1 (Homo sapiens, UniProt O15530); assay: Inhibition of human GST-tagged-PDK1 expressed in HEK293 cells; assay type: cell-based
T1 sequence (O15530 whole entry): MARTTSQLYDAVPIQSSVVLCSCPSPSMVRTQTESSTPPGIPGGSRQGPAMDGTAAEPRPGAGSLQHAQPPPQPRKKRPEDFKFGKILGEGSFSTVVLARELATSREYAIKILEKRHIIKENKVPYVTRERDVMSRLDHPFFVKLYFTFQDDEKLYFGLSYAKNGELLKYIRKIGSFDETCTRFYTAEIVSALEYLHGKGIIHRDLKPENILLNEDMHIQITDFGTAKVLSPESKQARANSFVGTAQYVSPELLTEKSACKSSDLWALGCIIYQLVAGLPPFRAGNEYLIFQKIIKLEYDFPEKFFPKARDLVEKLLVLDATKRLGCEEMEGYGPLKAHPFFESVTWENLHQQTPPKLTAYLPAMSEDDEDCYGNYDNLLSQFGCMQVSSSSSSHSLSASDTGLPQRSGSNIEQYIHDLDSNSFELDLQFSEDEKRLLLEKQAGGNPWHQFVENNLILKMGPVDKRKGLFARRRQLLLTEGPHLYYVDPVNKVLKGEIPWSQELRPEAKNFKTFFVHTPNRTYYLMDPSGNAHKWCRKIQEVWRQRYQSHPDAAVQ

Sequence of Ribosomal protein S6 kinase beta-1 (P23443 whole entry): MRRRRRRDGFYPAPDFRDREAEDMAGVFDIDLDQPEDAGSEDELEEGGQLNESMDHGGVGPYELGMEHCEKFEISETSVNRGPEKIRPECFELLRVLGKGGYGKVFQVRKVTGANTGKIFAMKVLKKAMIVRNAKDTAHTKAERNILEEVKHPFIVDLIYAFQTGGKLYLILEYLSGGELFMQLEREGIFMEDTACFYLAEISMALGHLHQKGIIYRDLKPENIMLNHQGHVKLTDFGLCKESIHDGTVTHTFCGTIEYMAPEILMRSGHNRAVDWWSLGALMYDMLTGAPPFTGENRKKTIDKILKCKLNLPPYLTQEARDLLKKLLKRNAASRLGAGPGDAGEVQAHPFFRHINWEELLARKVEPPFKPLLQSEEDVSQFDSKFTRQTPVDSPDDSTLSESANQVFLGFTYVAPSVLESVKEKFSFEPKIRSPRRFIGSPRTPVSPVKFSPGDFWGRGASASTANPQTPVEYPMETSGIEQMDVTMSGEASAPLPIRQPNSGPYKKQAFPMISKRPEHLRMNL

| Compound | IC50 [1] | IC50 [2] | IC50 [3] | IC50 [4] |
| --- | --- | --- | --- | --- |
| COc1cc2ncc3c(N)nc(-c4cncc(OC[C@@H](N)Cc5ccc(F)cc5)c4)cc3c2cc1OC | 21 nM | 32 nM | 183 nM | – |
| COc1cc2ncc3c(N)nc(-c4cncc(OC[C@H](N)Cc5c[nH]c6ccccc56)c4)cc3c2cc1OC | – | 120 nM | 1320 nM | – |
| COc1cc2ncc3c(N)nc(-c4cncc(OC[C@@H](N)Cc5ccccc5)c4)cc3c2cc1OC | 107 nM | 77 nM | 261 nM | – |
| CC[C@@H](N)COc1cncc(-c2cc3c(cnc4cc(OC)c(OC)cc43)c(N)n2)c1 | 72 nM | 45 nM | 318 nM | 3 nM |
| COc1cc2ncc3c(N)nc(-c4cncc(OC[C@@H](C)N)c4)cc3c2cc1OC | – | 86 nM | – | 3 nM |
| COc1cc2ncc3c(N)nc(-c4cncc(OC[C@H](N)Cc5ccc(F)cc5)c4)cc3c2cc1OC | – | 36 nM | 251 nM | – |
| COc1cc2ncc3c(N)nc(-c4cncc(OC[C@@H](N)Cc5ccc(Cl)c(Cl)c5)c4)cc3c2cc1OC | – | 41 nM | – | – |
| COc1cc2ncc3c(N)nc(-c4cncc(OCCN)c4)cc3c2cc1OC | 80 nM | 66 nM | 402 nM | – |
| COc1cc2ncc3c(N)nc(-c4cncc(OC[C@H](N)Cc5ccccc5)c4)cc3c2cc1OC | – | < 31 nM | 259 nM | – |
| COc1cc2ncc3c(N)nc(-c4cncc(OC[C@@H](N)Cc5ccccc5Cl)c4)cc3c2cc1OC | – | 79 nM | 793 nM | – |
| COc1cc2ncc3c(N)nc(-c4cncc(OC[C@H](N)Cc5cccc(C(F)(F)F)c5)c4)cc3c2cc1OC | – | 142 nM | – | – |
| COc1cc2ncc3c(N)nc(-c4cncc(OC[C@H](N)CC(C)C)c4)cc3c2cc1OC | 443 nM | 385 nM | 1390 nM | 18 nM |
| COc1cc2ncc3c(N)nc(-c4cncc(OC[C@@H](N)CC(C)C)c4)cc3c2cc1OC | 219 nM | 113 nM | 905 nM | 14 nM |
| COc1cc2ncc3c(N)nc(-c4cncc(OC[C@@H](N)Cc5c[nH]c6ccccc56)c4)cc3c2cc1OC | 77 nM | 54 nM | 302 nM | – |
| COc1cc2ncc3c(N)nc(-c4cncc(OC[C@@H](N)Cc5ccncc5)c4)cc3c2cc1OC | 343 nM | 138 nM | 1750 nM | 9 nM |
| COc1cc2ncc3c(N)nc(-c4cncc(OC[C@@H](N)Cc5cccc(C(F)(F)F)c5)c4)cc3c2cc1OC | 182 nM | 68 nM | 209 nM | – |
| COc1cc2ncc3c(N)nc(-c4cncc(OC[C@H](C)N)c4)cc3c2cc1OC | – | 123 nM | – | – |
| CC[C@H](N)COc1cncc(-c2cc3c(cnc4cc(OC)c(OC)cc43)c(N)n2)c1 | 216 nM | 59 nM | 422 nM | – |
| COc1cc2ncc3c(N)nc(-c4cncc(OC[C@@H](N)Cc5cccc(Cl)c5)c4)cc3c2cc1OC | – | 18 nM | 78 nM | – |
